Assay outcomes deposited in PubChem BioAssay by several laboratories.
The entries come from a sample that favours hits as a whole.
T cell HTS: modulators of CD8 T cell-vesicle binding, primary screen, mouse 2C CD8+ T cells, flow cytometry; response (vesicle binding), % at 7 µM; 2C CD8+ T cell-vesicle binding; hits give low values; 330,000 compounds, 0.068% hits;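 active = response, share of CD8 T cells binding vesicles, and their 90th percentile fluorescence all below set limits, cut at about 80% in these data, passing the limit was not always enough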;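 also: values below 100% mean blocked vesicle binding to the CD8+ T cells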
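Incubation: binding step 1.5 h, 37 °C, antibody labelling 20 min, ice; system: murine 2C transgenic CD8+ T lymphocytes; technique: cytometric PE anti-B7-1 and Alexa647 anti-CD8 signals after 1% paraformaldehyde fixation; also added: QL9-charged Drosophila Ld/ICAM-1/B7-1 vesicles; control set: naked versus QL9-loaded vesicles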
N-glyco inh: increase of ERlucT glycosylation luciferase signal, primary screen, N-linked glycosylation inhibitor project, D54 ERlucT cells, luminescence, set 2; D54 ERlucT glycosylation luciferase reporter, 24 h; percent of 100 nM tunicamycin response; reporter increase, % at 12.5 µM; 360,000 compounds, 0.23% hits;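 active = mean luciferase reporter signal, scaled so untreated is 0 and the glycosylation-blocking control 100, at or above a set limit in every replicate; inconclusive = mean reaches the limit but not every replicate does; inactive = mean below the limit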;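 also: luciferase carries N-glycosylation sites so blocking glycosylation raises the light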
ALR H2O2 inh: inhibitors of human ALR sulfhydryl oxidase, primary screen, biochemical, H2O2 detection, HRP-luminol luminescence, single point; FAD-linked sulfhydryl oxidase ALR (Homo sapiens), P55789; purified ALR, DTT oxidation; inhibition, % (concentration not given with the values); 290,000 compounds, 3.8% hits;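 active = mean replicate inhibition above about 79%, with every replicate also reaching it, limit read from the data; inconclusive = only one of the two criteria met; inactive = mean below limit and not every replicate reaching it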
Target sequence (P55789 whole entry, looked up): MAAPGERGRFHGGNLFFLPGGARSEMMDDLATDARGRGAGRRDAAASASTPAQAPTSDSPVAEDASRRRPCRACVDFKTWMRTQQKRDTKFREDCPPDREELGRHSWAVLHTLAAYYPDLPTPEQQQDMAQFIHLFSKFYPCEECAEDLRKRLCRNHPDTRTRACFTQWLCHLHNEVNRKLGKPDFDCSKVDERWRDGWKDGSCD
Large screens that a line does not name were inactive.

O=C(O)CN1C(=O)/C(=C\c2cc(Br)ccc2OCc2ccc(Cl)cc2)SC1=S	ALR H2O2 inh 98.1
CC1CCCN(C(=O)COc2ccc3c(c2)OCO3)C1 (stereo not given)	none
Cc1noc2ncnc(N3CCCC3)c12	none
Nc1nc(Nc2ccc(Cl)cc2)n[nH]1	ALR H2O2 inh 99
COc1ccc(NC2CCCN(C(=O)COc3ccc(C)cc3)C2)cc1 (stereo not given)	ALR H2O2 inh 90
COc1ccccc1-c1nnc(-c2ccc(C)cc2)o1	none
O=C(COC(=O)/C=C/c1ccc(Cl)cc1Cl)NCC1CCCO1 (stereo not given)	none
Cc1ccc(C)c(C(=O)Nc2ccncc2)c1	none
COc1cc(N)ccc1Cc1ccc(N)cc1OC	ALR H2O2 inh 97
COc1ccc(N2CCN(C(=O)C34CCC(C)(C(=O)C3)C4(C)C)CC2)cc1 (stereo not given)	none
O=C1C[C@H]2[C@H](CO)[C@@H](OC(=O)c3ccc(-c4ccccc4)cc3)C[C@H]2O1	none
CC[n+]1c(/C=C2\Sc3ccccc3N2C)ccc2cccc(C)c21	none (no result: T cell HTS, ALR H2O2 inh)
O=C(N/N=C/c1coc2ccc(Cl)cc2c1=O)c1cc(O)cc(O)c1	ALR H2O2 inh 96.0
O=C(NC1CCCCCC1)C1CCC(=O)N(Cc2ccccc2F)C1 (stereo not given)	none
COc1ccc2nc(C)cc(N/N=C/c3cccc(OC)c3O)c2c1	ALR H2O2 inh 87
CCCCCC1CCC(c2ccc(/C(N)=N/O)cc2)CC1 (stereo not given)	none
COc1ccc(OC)c(C2NC(=O)c3sc(=S)n(-c4ccccc4)c3N2)c1 (stereo not given)	none
Cc1nn2cc(-c3ccc(N)cc3)nc2s1	ALR H2O2 inh 98.4
Cc1ccccc1NS(=O)(=O)c1ccc(C(=O)NCCCN2CCCC2=O)cc1	none
COc1ccc(C(=O)N2CCN(c3ccc(NC(=O)Cc4ccccc4)cc3)CC2)cc1	T cell HTS 0.0
Cc1cccc(CSc2nnc(-c3ccco3)o2)c1	none
CCN(CCCNC(=O)C1CCN(S(=O)(=O)CC)CC1)c1cccc(C)c1	ALR H2O2 inh 99.1
Cc1ccn2c(=O)nc(SCC(=O)c3ccc(Cl)cc3)nc2c1	ALR H2O2 inh 93
O=c1c(C=NCc2cccnc2)c(C(F)(F)F)[nH]n1-c1nc2ccccc2s1	ALR H2O2 inh 99
Oc1cccc(-c2nc3ccccc3s2)c1	none
COc1ccc(CN2C[C@@H](CO)O[C@@H](n3cnc4c(NCCCO)ncnc43)C2)cc1	none (no result: T cell HTS, ALR H2O2 inh)
CC(=O)N1CCN(c2ccc(NCc3ccc4c(c3)OCO4)cc2)CC1	none (no result: ALR H2O2 inh)
Cc1oc(-c2ccccc2F)nc1CS(=O)(=O)CC(=O)NCCN(C)C1CCCCC1	none
Cc1cc(C)c(S(=O)(=O)N(C)CC(=O)NCCCn2ccnc2)c(C)c1	none
O=C(C#Cc1ccccc1)Nc1cccc(F)c1	ALR H2O2 inh 97
O=C(CN1C(=O)NC2(CCCC2)C1=O)N1CCN(c2ccc(C(F)(F)F)cc2[N+](=O)[O-])CC1	none (no result: T cell HTS, ALR H2O2 inh)
Cc1cc(Sc2nc(N)ncc2[N+](=O)[O-])ncn1	ALR H2O2 inh 98
COc1ccc(/C=C/C(=O)c2ccc3c4c(cccc24)CC3)cc1OC	N-glyco inh 34
O=c1c(Cl)cc(Cl)nn1-c1ccccc1	ALR H2O2 inh 97.8
CC(=O)Nc1ccc2c(c1)N(S(=O)(=O)c1cccs1)CCC2	none (no result: ALR H2O2 inh)
COc1cccc(NC(=O)CCCn2c(=S)[nH]c3ccccc3c2=O)c1	ALR H2O2 inh 83
COc1cccc(OC)c1-c1nnc(-c2cn(C)c3ccccc23)o1	T cell HTS 33 (no result: N-glyco inh, ALR H2O2 inh)
CC(=O)NNC(=O)c1cc2c3ccccc3n(C)c2s1	none
COc1cc(C(=O)NC2CCN(CC(=O)Nc3cccc(C)c3C)CC2)cc(OC)c1OC	none
CC1Cc2ccccc2N1C(=O)COC(=O)Cc1ccc(F)cc1 (stereo not given)	none
CC(=O)Nc1ccc(CCNC(=O)c2ccc3ccccc3c2O)cc1	none (no result: T cell HTS, ALR H2O2 inh)
Nc1c(/C=C2/C=CC(=O)C(O)=C2)c(=O)nc2sc(CC(=O)N3CCCC3)nn12	ALR H2O2 inh 99
COc1ccc(NC2CCCN(C(=O)CCN3CCCO3)C2)cc1 (stereo not given)	ALR H2O2 inh 95.7
COc1ccc(Cl)cc1NC(=O)CSc1nc(C)cc(C)n1	none (no result: ALR H2O2 inh)
CCN1CC(CN(C)Cc2cn(-c3ccc(C)cc3)nc2-c2cccc(C)c2)CC1=O (stereo not given)	none (no result: ALR H2O2 inh)
N#CC(C(=O)Nc1cccc(Cl)c1)=C1Nc2ccccc2N1	none
Cc1cc(C(=O)CSc2nnc(N)s2)c(C)n1C1CC1	ALR H2O2 inh 97.8
O=C(O)Cc1ccc(O)c(F)c1	none (no result: ALR H2O2 inh)
O=C(COC(=O)CNS(=O)(=O)c1ccc(Br)cc1Cl)NC1CCCC1	none (no result: ALR H2O2 inh)
COc1ccccc1CCC(=O)OCC(=O)NC1CCCC1	none
CC(=O)Nc1sc(C)c(C)c1C(=O)OCC(=O)Nc1cc(S(=O)(=O)N2CCCCC2)ccc1Cl	none
Cc1ccccc1NC(=O)CCN1CCN(CCO)CC1	none
O=C(CSc1nnc(COc2ccc(Cl)cc2)o1)NC1CC2CCC1C2 (stereo not given)	none
Cc1cc(Sc2ncnc(N)c2[N+](=O)[O-])ncn1	none
COc1ccc(/C=N/Nc2cc(C)nc3ccc(Br)cc23)cc1	none
CC1(C)CC(=O)C(Br)=C(O)C1	none (no result: T cell HTS, ALR H2O2 inh)
Cc1ccc(S(=O)(=O)/C(=C\N(C)C)c2cnc(Cl)s2)cc1	none
O=C(Nc1c(-c2ccc3c(c2)OCO3)[nH][nH]c1=O)c1ccccc1	none (no result: T cell HTS, ALR H2O2 inh)
CCOC(=O)CSc1nc2ccc(NC(C)=O)cc2s1	none
COc1cccc(OCc2nc(-c3cccc([N+](=O)[O-])c3)no2)c1	none
Cc1ccccc1NC(=O)CSc1nc2ccccc2c(=O)n1C	none
COc1ccc(/C=N/NC(=O)C(=O)N2CCCCCC2)cc1O	ALR H2O2 inh 83.4
COc1ccc(CCNC(=O)CS(=O)(=O)Cc2nc(-c3ccccc3Cl)oc2C)cc1OC	none
Cn1c(SCc2ccc(C(=O)Nc3nccs3)cc2)nnc1-c1ccccc1	none
O=C(CSc1nc(Cc2ccccc2)nc2ccccc12)c1ccc2c(c1)OCCO2	ALR H2O2 inh 99.0
CN(C)CCNc1oc(-c2ccccc2Cl)nc1S(=O)(=O)c1ccccc1	T cell HTS 0.0 (no result: ALR H2O2 inh)
O=S1(=O)[C@H]2C[C@@H]3C=C[C@]2(CN1Cc1ccc(C(F)(F)F)cc1)O3	none
O=C(NC(=S)NNC(=O)c1cccs1)c1ccc(Br)o1	ALR H2O2 inh 98.7
CCOc1ccc(NC(=O)CN(C)C(=O)Cc2ccsc2)cc1OCC	none (no result: ALR H2O2 inh)
COc1cccc(NC(=S)NNC(=O)c2ccccc2OC(F)F)c1	ALR H2O2 inh 78.7
CCN=C1SCC(=O)N1c1ccc(OC)cc1	none
C(=N\NC1=NCCN1)/c1ccncc1	none
C[n+]1c2n(c3ccccc31)N=C(c1ccccc1)CS2	ALR H2O2 inh 89.0
Cc1ccc(Nc2nc(C(=O)NCc3ccco3)cs2)cc1	none
